Results published in ChEMBL document CHEMBL2034912, “Synthesis of 4-methylcoumarin derivatives containing 4,5-dihydropyrazole moiety to scavenge radicals and to protect DNA” (Eur J Med Chem, 2012).
Activity calls are given as the source filed them.

Key:
Assay type in all cases: functional
[1] = Antioxidant activity against AAPH-induced DNA oxidation assessed as decrease in thiobarbituric acid reactive substances at 80 to 200 uM measured every 120 mins by spectrophotometry
Method in brief: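 DNA (final 2.0 mg/mL) and AAPH (final 4.0 mM) in phosphate buffer with 10.0 mM EDTA; test compounds added in DMSO across various concentrations; 2.0 mL aliquots incubated at 37 °C. Three tubes withdrawn every 120 min, cooled, treated with TBA and 3.0% trichloroacetic acid, then boiled 15 min; TBARS absorbance read. Inhibition period (t_inh) fitted linearly against concentration.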

[2] = Antioxidant activity assessed as ABTS radical scavenging activity at 40 uM
Method in brief: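 ABTS (4.0 mM) oxidized with 1.41 mM K₂S₂O₈ for 16 h to form the radical cation, then diluted with ethanol to absorbance about 0.70. Compound added at 0.04 mM, and absorbance decay at 734 nm followed over time. Number of radicals trapped (n) is the depleted ABTS radical concentration divided by antioxidant concentration.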

[3] = test system: Radical scavenging activity; test: Antioxidant activity assessed as DPPH radical scavenging activity at 40 uM
Method in brief: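 DPPH dissolved in ethanol to absorbance about 1.00 at 517 nm (ε […] M⁻¹ cm⁻¹). Compound added as an ethanol solution at a single final concentration, and the decay of DPPH absorbance recorded.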

Measured: Activity

COc1cc(C2CC(c3c(O)ccc4c(C)cc(=O)oc34)=NN2)ccc1O (centres undefined)
active: all assays above

COc1cc(C2CC(c3c(O)ccc4c(C)cc(=O)oc34)=NN2C(C)=O)ccc1O (centres undefined)
active: all assays above

CC(=O)N1N=C(c2c(O)ccc3c(C)cc(=O)oc23)CC1c1cccc([N+](=O)[O-])c1 (centres undefined)
active: all assays above

O=c1ccc2cc3ccoc3c(O)c2o1
active: all assays above

Cc1cc(=O)oc2c(C3=NNC(c4cccc([N+](=O)[O-])c4)C3)c(O)ccc12 (centres undefined)
active: all assays above

CC(=O)N1N=C(c2c(O)ccc3c(C)cc(=O)oc23)CC1c1ccccc1O (centres undefined)
active: all assays above

CC(=O)N1N=C(c2c(O)ccc3c(C)cc(=O)oc23)CC1c1ccc(O)cc1O (centres undefined)
active: all assays above

CC(=O)N1N=C(c2c(O)ccc3c(C)cc(=O)oc23)CC1c1ccc(O)c(O)c1 (centres undefined)
active: all assays above
